{"source": "ChEMBL document CHEMBL1671716", "about": "“Antimicrobial susceptibility patterns for recent clinical isolates of anaerobic bacteria in South Korea” (2010)", "format_in_all_cases": "functional", "key": {"Prevotella bivia": {"system": "Prevotella bivia", "assay": "Antimicrobial activity against Prevotella bivia assessed as percent susceptible isolates after 48 hrs by agar dilution method", "method_in_brief": "(§1)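 CLSI agar dilution (M11-A7); inoculum 10^5 CFU applied by replicator; plates incubated anaerobically 48 h at 37°C. For piperacillin-tazobactam, tazobactam held constant at 4 μg/ml.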"}, "Anaerococcus prevotii [1]": {"system": "Anaerococcus prevotii", "assay": "Antimicrobial activity against Anaerococcus prevotii assessed as percent susceptible isolates after 48 hrs by agar dilution method"}, "[2]": {"system": "Parabacteroides distasonis", "assay": "Antimicrobial activity against Bacteroides distasonis after 48 hrs by agar dilution method", "method_in_brief": "(§2)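 MICs on clinical anaerobe isolates by the CLSI agar dilution method. Inoculum of 10^5 CFU applied with a Steers replicator. Plates incubated 48 h at 37°C in an anaerobic chamber.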"}, "Actinomyces naeslundii [3]": {"system": "Actinomyces naeslundii", "assay": "Antimicrobial activity against Actinomyces naeslundii assessed as percent resistant isolates after 48 hrs by agar dilution method", "method_in_brief": "(§3)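 CLSI agar dilution on recent Korean clinical anaerobe isolates. Inoculum 10^5 CFU per spot by replicator. Plates incubated in an anaerobic chamber at 37°C for 48 h. For piperacillin plus tazobactam, tazobactam was held constant at 4 μg/ml. Resistance and susceptibility rates derived from MICs.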"}, "Bacteroides fragilis [4]": {"system": "Bacteroides fragilis", "assay": "Antimicrobial activity against Bacteroides fragilis assessed as percent resistant isolates after 48 hrs by agar dilution method", "method_in_brief": "as §3"}, "Schaalia meyeri": {"system": "Schaalia meyeri", "assay": "Antimicrobial activity against Actinomyces meyeri after 48 hrs by agar dilution method", "method_in_brief": "as §2"}, "Eubacterium sp.": {"system": "Eubacterium sp.", "assay": "Antimicrobial activity against Eubacterium sp. after 48 hrs by agar dilution method", "method_in_brief": "as §1"}, "Clostridium perfringens": {"system": "Clostridium perfringens", "assay": "Antimicrobial activity against Clostridium perfringens assessed as percent susceptible isolates after 48 hrs by agar dilution method"}, "Schaalia odontolytica": {"system": "Schaalia odontolytica", "assay": "Antimicrobial activity against Actinomyces odontolyticus after 48 hrs by agar dilution method", "method_in_brief": "as §2"}, "Phocaeicola vulgatus": {"system": "Phocaeicola vulgatus", "assay": "Antimicrobial activity against Bacteroides vulgatus assessed as percent resistant isolates after 48 hrs by agar dilution method", "method_in_brief": "as §3"}, "Bacteroides caccae": {"system": "Bacteroides caccae", "assay": "Antimicrobial activity against Bacteroides caccae after 48 hrs by agar dilution method", "method_in_brief": "as §2"}, "Anaerococcus prevotii [5]": {"system": "Anaerococcus prevotii", "assay": "Antimicrobial activity against Anaerococcus prevotii assessed as percent resistant isolates after 48 hrs by agar dilution method", "method_in_brief": "as §3"}, "[6]": {"system": "Peptoniphilus asaccharolyticus", "assay": "Antimicrobial activity against Peptoniphilus asaccharolyticus after 48 hrs by agar dilution method", "method_in_brief": "as §1"}, "Fusobacterium varium": {"system": "Fusobacterium varium", "assay": "Antimicrobial activity against Fusobacterium varium after 48 hrs by agar dilution method", "method_in_brief": "as §1"}, "Eggerthella lenta": {"system": "Eggerthella lenta", "assay": "Antimicrobial activity against Eubacterium lentum after 48 hrs by agar dilution method", "method_in_brief": "as §1"}, "Parvimonas micra": {"system": "Parvimonas micra", "assay": "Antimicrobial activity against Peptostreptococcus micros assessed as percent susceptible isolates after 48 hrs by agar dilution method", "method_in_brief": "as §3"}, "[7]": {"system": "Bifidobacterium adolescentis", "assay": "Antimicrobial activity against Bifidobacterium adolescentis assessed as percent resistant isolates after 48 hrs by agar dilution method", "method_in_brief": "as §3"}, "Hoylesella oralis": {"system": "Hoylesella oralis", "assay": "Antimicrobial activity against Prevotella oralis after 48 hrs by agar dilution method", "method_in_brief": "as §1"}, "Actinomyces naeslundii [8]": {"system": "Actinomyces naeslundii", "assay": "Antimicrobial activity against Actinomyces naeslundii assessed as percent susceptible isolates after 48 hrs by agar dilution method"}, "[9]": {"system": "Bacteroides thetaiotaomicron", "assay": "Antimicrobial activity against Bacteroides thetaiotaomicron assessed as percent resistant isolates after 48 hrs by agar dilution method", "method_in_brief": "as §3"}, "Actinomyces israelii [10]": {"system": "Actinomyces israelii", "assay": "Antimicrobial activity against Actinomyces israelii after 48 hrs by agar dilution method", "method_in_brief": "as §2"}, "Bacteroides fragilis [11]": {"system": "Bacteroides fragilis", "assay": "Antimicrobial activity against Bacteroides fragilis after 48 hrs by agar dilution method", "method_in_brief": "as §2"}, "Clostridioides difficile": {"system": "Clostridioides difficile", "assay": "Antimicrobial activity against Clostridium difficile assessed as percent resistant isolates after 48 hrs by agar dilution method"}, "Bacteroides ovatus": {"system": "Bacteroides ovatus", "assay": "Antimicrobial activity against Bacteroides ovatus assessed as percent susceptible isolates after 48 hrs by agar dilution method"}, "Actinomyces israelii [12]": {"system": "Actinomyces israelii", "assay": "Antimicrobial activity against Actinomyces israelii assessed as percent susceptible isolates after 48 hrs by agar dilution method"}, "[13]": {"system": "Peptoniphilus asaccharolyticus", "assay": "Antimicrobial activity against Peptoniphilus asaccharolyticus assessed as percent resistant isolates after 48 hrs by agar dilution method", "method_in_brief": "as §3"}, "Fusobacterium mortiferum": {"system": "Fusobacterium mortiferum", "assay": "Antimicrobial activity against Fusobacterium mortiferum after 48 hrs by agar dilution method", "method_in_brief": "as §1"}, "Prevotella intermedia": {"system": "Prevotella intermedia", "assay": "Antimicrobial activity against Prevotella intermedia assessed as percent susceptible isolates after 48 hrs by agar dilution method", "method_in_brief": "as §1"}, "[14]": {"system": "Peptoniphilus asaccharolyticus", "assay": "Antimicrobial activity against Peptoniphilus asaccharolyticus assessed as percent susceptible isolates after 48 hrs by agar dilution method", "method_in_brief": "as §1"}}}
{"smiles": "C[C@@H](O)[C@H]1C(=O)N2C(C(=O)O)=C(SCCNC=N)C[C@H]12", "note": "[IMIPENEM ANHYDROUS]", "values": [{"measurement": "Activity", "setting": "Prevotella bivia", "result": 100, "unit": "%"}, {"measurement": "Activity", "setting": "Anaerococcus prevotii [1]", "result": 100, "unit": "%"}, {"measurement": "MIC50", "setting": "[2]", "result": 0.5, "unit": "µg/mL"}, {"measurement": "MIC90", "setting": "[2]", "result": 4, "unit": "µg/mL"}, {"measurement": "Activity", "setting": "Actinomyces naeslundii [3]", "result": 0, "unit": "%"}, {"measurement": "Activity", "setting": "Bacteroides fragilis [4]", "result": 2, "unit": "%"}, {"measurement": "MIC50", "setting": "Schaalia meyeri", "result": 0.06, "unit": "µg/mL"}, {"measurement": "MIC90", "setting": "Schaalia meyeri", "result": 0.5, "unit": "µg/mL"}, {"measurement": "MIC50", "setting": "Eubacterium sp.", "result": 0.06, "unit": "µg/mL"}, {"measurement": "MIC90", "setting": "Eubacterium sp.", "result": 0.5, "unit": "µg/mL"}, {"measurement": "Activity", "setting": "Clostridium perfringens", "result": 100, "unit": "%"}, {"measurement": "MIC50", "setting": "Schaalia odontolytica", "result": 0.06, "unit": "µg/mL"}, {"measurement": "MIC90", "setting": "Schaalia odontolytica", "result": 0.5, "unit": "µg/mL"}, {"measurement": "Activity", "setting": "Phocaeicola vulgatus", "result": 4, "unit": "%"}, {"measurement": "MIC50", "setting": "Bacteroides caccae", "result": 0.5, "unit": "µg/mL"}, {"measurement": "MIC90", "setting": "Bacteroides caccae", "result": 4, "unit": "µg/mL"}, {"measurement": "Activity", "setting": "Anaerococcus prevotii [5]", "result": 0, "unit": "%"}, {"measurement": "MIC50", "setting": "[6]", "result": "≤ 0.008", "unit": "µg/mL"}, {"measurement": "MIC90", "setting": "[6]", "result": 0.03, "unit": "µg/mL"}, {"measurement": "MIC", "setting": "Fusobacterium varium", "result": 0.02, "unit": "µg/mL"}, {"measurement": "MIC50", "setting": "Eggerthella lenta", "result": 0.06, "unit": "µg/mL"}, {"measurement": "MIC90", "setting": "Eggerthella lenta", "result": 0.5, "unit": "µg/mL"}, {"measurement": "Activity", "setting": "Parvimonas micra", "result": 0, "unit": "%"}, {"measurement": "Activity", "setting": "[7]", "result": 15, "unit": "%"}, {"measurement": "MIC50", "setting": "Hoylesella oralis", "result": 0.06, "unit": "µg/mL"}, {"measurement": "MIC90", "setting": "Hoylesella oralis", "result": 0.5, "unit": "µg/mL"}, {"measurement": "Activity", "setting": "Actinomyces naeslundii [8]", "result": 100, "unit": "%"}, {"measurement": "Activity", "setting": "[9]", "result": 4, "unit": "%"}, {"measurement": "MIC50", "setting": "Actinomyces israelii [10]", "result": 0.06, "unit": "µg/mL"}, {"measurement": "MIC90", "setting": "Actinomyces israelii [10]", "result": 0.5, "unit": "µg/mL"}, {"measurement": "MIC50", "setting": "Bacteroides fragilis [11]", "result": 0.125, "unit": "µg/mL"}, {"measurement": "MIC90", "setting": "Bacteroides fragilis [11]", "result": 1, "unit": "µg/mL"}, {"measurement": "Activity", "setting": "Clostridioides difficile", "result": 8, "unit": "%"}, {"measurement": "Activity", "setting": "Bacteroides ovatus", "result": 95, "unit": "%"}, {"measurement": "Activity", "setting": "Actinomyces israelii [12]", "result": 100, "unit": "%"}, {"measurement": "Activity", "setting": "[13]", "result": 0, "unit": "%"}, {"measurement": "MIC", "setting": "Fusobacterium mortiferum", "result": 0.02, "unit": "µg/mL"}, {"measurement": "Activity", "setting": "Prevotella intermedia", "result": 100, "unit": "%"}, {"measurement": "Activity", "setting": "[14]", "result": 100, "unit": "%"}]}
